Test results from the EternaBench riboswitch data.

Test system: MS2 coat protein
Test: apparent Kd, MS2 coat protein; higher = weaker binding; RNA-MaP array
In short: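 With or without input ligand, designed RNAs transcribed on an Illumina sequencing chip from sequenced DNA templates were incubated at room temperature with fluorescently labeled MS2 coat protein at 1.5 nM to 3 μM. The buffer was Tris-HCl pH 7.5 with KCl, MgCl2, BSA, DTT, tRNA and Tween20, and incubation ran 0.8–1.5 h at the lowest and 10–20 min at the highest concentrations. Apparent Kd is reported as the median of fits to binding curves from individual clusters. Designs measured on fewer than 10 clusters are not included.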

[1] = designed as: OFF switch for flavin mononucleotide, no ligand
[2] = ligand present: flavin mononucleotide, designed as: OFF switch for flavin mononucleotide
[3] = designed as: ON switch for flavin mononucleotide, no ligand
[4] = ligand present: flavin mononucleotide, designed as: ON switch for flavin mononucleotide
[5] = designed as: OFF switch for tryptophan, no ligand
[6] = ligand present: tryptophan, designed as: OFF switch for tryptophan

UCAUCGAGAGAGGAUAUCGUAGCAAUUCACCAGCGAGAAGGCUCGACAUGAGGAUCACCCAUGUGGCUCCGCUU
apparent Kd [1]: 24.2 nM
apparent Kd [2]: 73.6 nM

CCUGCAGGUCAGGAUAUCAUAUCUGGCUAACUAUGAGAAGGGACAACAUGAGGAUCACCCAUGUGGUGAUAACA
apparent Kd [1]: 666 nM
apparent Kd [2]: 509 nM

CCGGCGGAAGGAUAUUGCGAUGACCACAUGAGGAUCACCCAUGUCAACUUGAUCCGGGUACAAGAAGGUCCAGCGA
apparent Kd [1]: 19.3 nM
apparent Kd [2]: 15.9 nM

CCUUCCUAGUGAGGAUAUCGGCUUGGACUCGAGCGAGAAGGCACCUAAUCGAAGAACUUUUAUCCACAUGAGGAUCACCCAUGU
apparent Kd [3]: 11.8 nM
apparent Kd [4]: 11.1 nM

AGCAAGACCGAGUCCAAUAACAUGAGGAUCACCCAUGUGUUCGAGGAUAUUAGGACUGAUGGGACUAAGAAGGCGAUCCCUUGU
apparent Kd [3]: 46.5 nM
apparent Kd [4]: 37.2 nM

UUGUCACAUGAGGAUCACCCAUGUAAGAGAUUCCAAGGAUAUAUUAUCGGGUAAAAUGAAAUAGAAGGUGGUCAGA
apparent Kd [3]: 90.3 nM
apparent Kd [4]: 65.6 nM

CGAAGACAUGAGGAUCACCCAUGUAAGGAUAUUCAAAGAGCGCACCUGAAUGCCCUAUGAAGAAGGUACCGGGC
apparent Kd [1]: 69.9 nM
apparent Kd [2]: 52.1 nM

AAGUACUUUGAGAAGGACCUCUCGAACAUGAGGAUCACCCAUGUCACGGAGUACCCGAUCGGCUGGUAGGAUAUCAUGGUACCG
apparent Kd [3]: 9.89 nM
apparent Kd [4]: 8.15 nM

ACAACGUAACGAGGAUAUAAUCUAAAAGUUCGGUGACGUAGACAUGAGGAUCACCCAUGUUAGUAUUAGAAGGCGUUCGGCGGG
apparent Kd [1]: 14.4 nM
apparent Kd [2]: 41.9 nM

UAGACCGAAGGAUAUACAUGAGGAUCACCCAUGUCAAGGACAUACCCACGAAAGGCACGUAGAAGGUCGGCAUA
apparent Kd [1]: 18.2 nM
apparent Kd [2]: 33.1 nM

GUUUUCAACUUGUAGGAUAUUUCUCACGAGACAUGAGGAUCACCCAUGUAGUGAACCAGGGAUCGAAAGAAGGACAUCAUGACGGU
apparent Kd [3]: 75.2 nM
apparent Kd [4]: 49.9 nM

GCACACAUGAGUUAGGAUAUAUGUUGUGAGACAUGAGGAUCACCCAUGUGUGCAUUGCUUAUAAUAUAGAAGGAACCCAGGUCGGC
apparent Kd [3]: 25.5 nM
apparent Kd [4]: 17.1 nM

UGCACCGCAGGAUAUACAAUGGAGGACGUUGUGAAUCAUAGACAUGAGGAUCACCCAUGUAGAAGGGCGUAUAA
apparent Kd [1]: 34 nM
apparent Kd [2]: 78.5 nM

AAUUGAAACAGAGGUAUAUACGGACAUUACCGAGGACCGGUACGGCCGCCACUCGACCUAAAACAUGAGGAUCACCCAUGUAGCA
apparent Kd [5]: 13.1 nM
apparent Kd [6]: 13.6 nM

UUCUAUGUGACAGGAUAUAGACUCCACCAGUUUCUAGAAGGGUCACAGACGGAUCUUUAUUUGUCACAUGAGGAUCACCCAUGU
apparent Kd [3]: 28.7 nM
apparent Kd [4]: 9.71 nM

UCCUUGGAGUCAGGAUAUGUCGACAACGGAAUGACAGAAGGGACUUGGCAGCUUAAUUCUUCAGUACAUGAGGAUCACCCAUGU
apparent Kd [1]: 9.35 nM
apparent Kd [2]: 9.19 nM

GACGUGGUGAAGAAGGGCUGACGUAACCGGUGAGCAGGAUAUUCGACUCAUUAAUACAUGAGGAUCACCCAUGUUCGGUAGCGC
apparent Kd [1]: 24.8 nM
apparent Kd [2]: 68 nM

AACUGAAGCACCUUAUGCGGCGGCAAAACCCGAGGACCGGUACGGCCGCCACUCGAGUCGCAACAUGAGGAUCACCCAUGUGUAU
apparent Kd [5]: 51.3 nM
apparent Kd [6]: 117 nM

AGACACAUGAGGAUCACCCAUGUACACGAGCGAGGACCGGUACGGCCGCCACUCGUCCAAGCAACUAAUGAGACUCGUAAGAUGG
apparent Kd (designed as: ON switch for tryptophan, no ligand): 24.6 nM
apparent Kd (ligand present: tryptophan, designed as: ON switch for tryptophan): 29.3 nM

AAAAUACAUGAGGAUCACCCAUGUCGCAAAUGCAUAGGAUAUGAUGAUGCUAAACACGCAUCAGAAGGAUGUAGAA
apparent Kd [3]: 10.9 nM
apparent Kd [4]: 9.52 nM

CGGAAUUCAGGAUAUGGCAUAUCCUACAUGAGGAUCACCCAUGUAUGACCCGUGUGCCGGCCAGAAGGGAACGCUG
apparent Kd [1]: 10.8 nM
apparent Kd [2]: 12 nM

CCCUCUUUAUAGGAUAUGUAGACCAUGGGACAAACAGAAGGAUAGACAUGAGGAUCACCCAUGUGGGAAAACUU
apparent Kd [1]: 31.8 nM
apparent Kd [2]: 30.4 nM

GAACAACAUGAGGAUCACCCAUGUCAGGAUACCAGUCGAAAGUCAGACCCUUGGCAGCCUAUCACUCAGCAAAUAGAUAGUACAA
apparent Kd (designed as: ON switch for theophylline, no ligand): 15.2 nM
apparent Kd (ligand present: theophylline, designed as: ON switch for theophylline): 13.7 nM

UGCCCACAGGAGAAGGUGGCUCAACCAGAGCGCCAAGGAUAUCCGGAGUUACUCCUCACUACAUGAGGAUCACCCAUGUUUCAU
apparent Kd [1]: 71.5 nM
apparent Kd [2]: 54.6 nM

CGGUGAUAUGAAGGAUAUGCACAUGAGGAUCACCCAUGUAACCACUAGAACAAAACGUAGUAACCGCAGAAGGUCAGCAGUAGU
apparent Kd [3]: 23.6 nM
apparent Kd [4]: 14.5 nM

CACAUGAGGAUCACCCAUGUGUGGUGGGUGGUGCAACAUUGUAAGGAUAUAAUGGACGUCGGCCCUUAGAAGGUACAUUGUACG
apparent Kd [1]: 139 nM
apparent Kd [2]: 110 nM

GUAGAACCGCAGAAGGCAUUGAUUCGAGAGCGAUGAGGAUAUGCUCGUCGACAUGAGGAUCACCCAUGUUUACGAUUGAGAUAU
apparent Kd [3]: 15.1 nM
apparent Kd [4]: 9.74 nM

GGUCUACAUGAGGAUCACCCAUGUGAGUUCACGGCAGGAUAUGGGUGCCUUUUUAGGCUACCAGAAGGGCCCUCUG
apparent Kd [3]: 38.1 nM
apparent Kd [4]: 19.2 nM

UCUCGUGUGAAGGAUAUAGAUAUUUAACAAAAGCUAGAAGGUCAAACAUGAGGAUCACCCAUGUUUACAUAGGA
apparent Kd [1]: 8.77 nM
apparent Kd [2]: 10.9 nM

CAUUCUUUAGUAAGGAUAUCAACUUGUUUAUAUAAUGAGAAGGUACAUGAGGAUCACCCAUGUCUCACAUCGGU
apparent Kd [1]: 8.72 nM
apparent Kd [2]: 7.9 nM

AUCGAUAAGAAGAAGGUGUGACAUGAGGAUCACCCAUGUUAUUGAACAGCACAUGAUCACAGAUACAAGGAUAUUCUACGUAUG
apparent Kd [1]: 24.4 nM
apparent Kd [2]: 23.7 nM

GCGUGUUAUAGUCAUCGUGAGCGUCCAUCCCGAGGACCGGUACGGCCGCCACUCGCCACAGGACAUGAGGAUCACCCAUGUUAUG
apparent Kd [5]: 15 nM
apparent Kd [6]: 17 nM

CUCGAAUUAUCAGGAUAUCCACAAUUCGAAGAAGGAGAAGGGAUGGCAGGGCUAACAUGGAACAUGAGGAUCACCCAUGUGCAA
apparent Kd [3]: 11.2 nM
apparent Kd [4]: 9.94 nM

AAUAAGUUAGGAUAUUCAGGAGCAGCGCAAUGGUACGAGUCGAAGAAGGAACAUGAGGAUCACCCAUGUGAACC
apparent Kd [1]: 11.2 nM
apparent Kd [2]: 11.5 nM

CGAGGACAUGAGGAUCACCCAUGUGACCGUGCCAAAGGAUAUCACAGGAAAUAAUACAGUUGAGAAGGUUGAUCGG
apparent Kd [3]: 47.1 nM
apparent Kd [4]: 17.6 nM

CGAAAUUCAGUAAGGAUAUUAGGAGGCUCUGCGGCUAAGAAGGUACAUGAGGAUCACCCAUGUGGCACCGCAUG
apparent Kd [1]: 7.65 nM
apparent Kd [2]: 7.82 nM
